Screening results: PubChem BioAssay, several laboratories
Hits are enriched below; roughly 2.9% of the tested compounds scored in any of these assays.
MC4R barr agon: agonists of human melanocortin 4 receptor (MC4R) beta-arrestin | P32245 | U2OS MC4R beta-arrestin complementation, luminescence; percent of melanotan II response, DMSO zero | activation, % at 8.9 µM | 360,000 compounds, 0.98% hits | AID 540308;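 active = activation above a per-plate cutoff, the mean activation of sample wells on that plate plus 3 SD, cut at about 8% in these data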
Target sequence (P32245 whole entry, looked up): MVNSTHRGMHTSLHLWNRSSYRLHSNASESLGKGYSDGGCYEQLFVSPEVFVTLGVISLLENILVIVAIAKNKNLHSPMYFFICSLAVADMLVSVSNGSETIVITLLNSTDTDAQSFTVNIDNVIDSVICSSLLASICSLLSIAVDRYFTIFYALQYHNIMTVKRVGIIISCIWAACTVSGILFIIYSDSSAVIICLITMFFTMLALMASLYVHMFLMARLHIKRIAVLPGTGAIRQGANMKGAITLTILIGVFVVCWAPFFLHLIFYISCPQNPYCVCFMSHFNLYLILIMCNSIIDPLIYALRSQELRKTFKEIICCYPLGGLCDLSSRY
H9c2 TAG inh: inhibitors of triacylglycerol accumulation. AID 651582. inhibition, % at 12.5 µM. 230,000 compounds, 0.66% hits. H9c2 cells, Nile Red lipid (TAG) fluorescence; cells loaded with 200 µM oleic acid;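 active = pattern-corrected inhibition of lipid staining of at least 50% with the nuclear-stain viability signal not falling by more than 50%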
GalR3 antagonist: blocks the human galanin receptor 3. O60755. HEK293 GalR3-CNG cAMP membrane potential fluorescence; galR3 body fused to GalR1 C-terminus. inhibition, % at 3 µM. 360,000 compounds, 0.44% hits;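 active = inhibition above the screen-wide average plus 3 SD, cut at about 13% in these data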;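 also: forskolin and galanin both at EC90 stimulate the cells; cAMP rise reported by CNG channel membrane potential dye signal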
Target sequence (O60755 1-299 limits assumed): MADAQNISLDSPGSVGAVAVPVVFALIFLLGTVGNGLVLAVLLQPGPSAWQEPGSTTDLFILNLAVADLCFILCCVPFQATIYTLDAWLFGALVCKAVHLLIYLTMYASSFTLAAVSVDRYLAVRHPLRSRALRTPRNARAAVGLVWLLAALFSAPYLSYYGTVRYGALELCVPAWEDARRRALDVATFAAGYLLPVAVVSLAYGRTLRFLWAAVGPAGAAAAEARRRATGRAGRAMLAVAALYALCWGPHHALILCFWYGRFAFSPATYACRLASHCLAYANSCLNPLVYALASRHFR
MC4R antagonist: blocks human MC4R cAMP signaling; P32245; MC4R-expressing cells, MTII-stimulated cAMP, LANCE TR-FRET; inhibition, % at 6.5 µM; 360,000 compounds, 0.48% hits; AID 540295;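 active = inhibition above its plate's cutoff, the mean of tested wells on that plate plus 3 SD, cut at about 29% in these data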
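Test system: U2OS cells stably expressing human melanocortin 4 receptor (MC4R); also added: Melanotan II challenge; compound: 6.5 µM single dose; timing: 30-min compound preincubation, 1-h Melanotan II challenge, 1-h detection, room temperature; signal: Eu-cAMP/anti-cAMP TR-FRET, emission 671 nm; repeats: one well per compound, no replicates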
Calb FLC: affects C. albicans growth with fluconazole | C. albicans CaCi-2 + fluconazole, Alamar Blue growth, 48 h | growth inhibition, % (concentration not given with the values) | 300,000 compounds, 0.57% hits | AID 1979;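 active = growth inhibition above about 58% in most replicates, limit read from the data, passing the limit was not always enough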;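 also: all wells also contain fluconazole at 8 µg/ml as a sub-toxic cotreatment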
Efflux pump inh: inhibitors of Candida antifungal efflux pumps expressed in yeast | S. cerevisiae Candida pump triplex, Nile Red efflux | inhibition, % at 10 µM | 330,000 compounds, 0.44% hits;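 active = plate passing quality check with inhibition over a set limit, or well fluorescence over plate mean plus 4 SD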;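 also: Nile Red retained in pooled yeast measured as flow cytometry median fluorescence; higher means more Nile Red kept so more efflux inhibition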
GalR3 conf: GalR3 (human) antagonism, confirmation | HEK293 GalR3 CNG cAMP biosensor, membrane potential fluorescence; galR3 fused to GalR1 carboxy tail; challenged with forskolin and galanin at EC90 | inhibition, % at 3 µM | AID 652245 | shares compounds with GalR3 antagonist | 1,600 compounds, 59% hits;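 active = inhibition above the primary screen's cutoff, the mean inhibition of all screened compounds plus 3 SD, cut at about 13% in these data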
HEK-CNG parental: parental cell agonism counter-screen for GalR3 antagonists; activation, % at 3 µM; shares compounds with GalR3 antagonist; HEK293-CNG parental cells, cAMP membrane potential fluorescence; normalised: DMSO wells 0%, forskolin wells 100%; AID 652268; 1,600 compounds, 10% hits; in the data active = activation above about 1.3%
A number is an active result; . = inactive; ? = inconclusive; / = no result given; ! = not active in a repeat.

SMILES	MC4R barr agon	H9c2 TAG inh	GalR3 antagonist	MC4R antagonist	Calb FLC	Efflux pump inh	GalR3 conf	HEK-CNG parental
O=C(NC1CCN(Cc2ccccc2)CC1)c1cccc(S(=O)(=O)Nc2ccc(F)cc2)c1	.	.	17	.	/	.	54	.
CCOC(=O)C1(C)CCCN(C(=O)c2cc(OC)c(OC)c(OC)c2)C1 (stereo not given)	.	.	.	.	/	/	/	/
Cc1ccccc1Cn1c(C)nc2ccccc21	.	/	60	.	.	.	103	.
O=C(CN1CCN(C(=O)C2CCN(C(=O)/C=C/c3ccccc3)CC2)CC1)Nc1ccc(F)cc1	.	.	.	.	/	/	/	/
C[C@H]1CN([C@@H](C)CO)C(=O)Cc2cc(NC(=O)CCC(F)(F)F)ccc2O[C@H]1CN(C)S(=O)(=O)c1ccc(F)cc1	.	/	.	.	/	.	/	/
Clc1cccc(CN2CCN(c3ncc(Cc4ccccc4)cn3)CC2)c1Cl	/	/	55	/	/	/	106	.
Cc1nn(-c2ccccc2)c(Cl)c1/C=C(\CC(=O)O)c1nc2ccccc2s1	.	.	13	.	.	.	.	.
Cc1cccc(NC(=O)CCc2ccc(N3C(N)=NC(N)=NC3(C)C)cc2)c1	.	.	.	.	/	/	/	/
O=C(/C=C/Nc1ccccc1F)c1ccc(Br)cc1	.	/	.	.	.	.	/	/
CCOC(=O)N1CCN(C(=O)CSCc2ccc(Br)cc2)CC1	.	.	/	.	.	.	.	.
O=C(NC(C(=O)N1CCCC1C(=O)NC1CCCC1)c1ccccc1)c1cccs1 (stereo not given)	/	/	.	/	/	/	/	/
O=C1C(Cc2ccccc2)Nc2ncnc(N3CCc4ccccc4C3)c2N1Cc1ccc(Br)cc1 (stereo not given)	/	/	/	/	.	.	/	/
O=C(C[C@@H]1CC[C@H](NC(=O)Nc2ccc(F)cc2)[C@@H](CO)O1)NCc1cccc(F)c1	/	/	.	/	/	/	/	/
O=C(CN1CCN(c2ccccc2)CC1)Nc1nnc(-c2ccccc2)s1	.	.	.	.	.	.	/	/
COc1ccccc1NS(=O)(=O)c1ccc(C)c(C(=O)NC2CCN(Cc3ccccc3)CC2)c1	.	.	32.5	.	/	/	81.3	.
Cc1ccc(N=C2NC(=O)/C(=C/c3cccnc3)S2)cc1C	.	.	15	.	.	.	.	.
COc1ccc(CCNC(=O)c2ccc(Cl)c(S(=O)(=O)N3CCCCCC3)c2)cc1	.	.	88	.	/	.	99	.
COCCn1c(C)cc(C(=O)COc2nc3ccccc3nc2C)c1C	.	.	98	.	.	.	85	.
COc1ccc(NC(=O)c2ccc(-c3c(C)noc3C)c3ccoc23)cn1	.	.	44	.	/	/	.	.
CCOC(=O)C1CCN(S(=O)(=O)c2ccc3c(c2)CC(C)N3C(=O)C2CC2)CC1 (stereo not given)	.	/	17.2	.	.	.	.	.
CCc1ccc(C(=O)CSc2ncn[nH]2)cc1	.	.	54	.	.	.	22	.
C[C@@H]1CCCCO[C@H](CN(C)C(=O)CCC(F)(F)F)[C@H](C)CN([C@@H](C)CO)C(=O)c2cc(NS(=O)(=O)c3ccc(Cl)cc3)ccc2O1	/	/	.	/	/	/	/	/
CCN(CC)S(=O)(=O)c1cccc(NC(=O)COC(=O)c2n[nH]c(=O)c3ccccc23)c1	.	.	15	.	.	.	51	.
CC(C)(C)c1ccc(-n2ncc3c2CCCC3NC(=O)C2(C(N)=O)CC2)cc1 (stereo not given)	.	/	92	.	.	.	114	.
CCN(CC)S(=O)(=O)c1ccc(N2CCOCC2)c(NC(=O)COc2ccccc2)c1	.	.	/	.	.	.	12.9	.
SMILES	MC4R barr agon	H9c2 TAG inh	GalR3 antagonist	MC4R antagonist	Calb FLC	Efflux pump inh	GalR3 conf	HEK-CNG parental
COCC(=O)N1C[C@@H](C)[C@@H](OC)CN(C)C(=O)c2ccc(NC(=O)c3cnccn3)cc2OC[C@H]1C	/	/	.	/	/	/	/	/
CCOc1ccc(-c2cc(C(=O)Nc3ccc(C)c(NS(C)(=O)=O)c3)[nH]n2)c(C)c1	.	.	14	.	/	/	99	.
Cc1ccc(S(=O)(=O)NCc2ccncc2)cc1C	.	.	88	.	.	.	105	.
O=C(Nc1ccncc1)c1ccc(Cl)c(S(=O)(=O)N2CCc3ccccc32)c1	.	.	40	.	.	.	61	.
O=C(NCCOc1ccccc1)c1n[nH]c(=O)c2ccccc12	.	/	20	.	.	.	.	.
COc1ccc(CCNC(=O)c2[nH]c(C)c(C(C)=O)c2C)cc1	.	.	.	.	.	.	/	/
O=c1c2ccc(Cl)cc2nc2n1CC/C2=C\c1cccc(O)c1	.	/	.	.	.	.	/	/
Cc1ccccc1C(=O)N[C@@H](Cc1cccnc1)C(=O)N1CCC[C@H]1C(=O)NC1CCCC1	/	/	.	/	/	/	/	/
COc1cc(NC(=O)COc2cccc(C)c2C)ccc1NC(=O)c1ccco1	.	/	14	.	.	.	.	.
CCn1c(/C=C/c2c[nH]c3ccccc23)nc2ccccc2c1=O	.	.	.	.	.	.	/	/
Cc1ccc(S(=O)(=O)NCc2cccnc2)s1	.	.	13	.	.	.	.	.
Cc1csc2ncnc(N3CCN(C(=S)Nc4ccc(C(F)(F)F)cc4)CC3)c12	.	.	67	.	.	.	93	1.8
NC(=O)c1cnc(Cc2c[nH]c3ccccc23)c(I)c1	.	.	.	.	/	/	/	/
Cc1nc(C)n(CCNS(=O)(=O)c2ccc(C)c(C)c2)n1	.	/	18	.	.	.	.	.
CSc1ccc(C#N)cc1NC(=O)c1ccc(Cl)nc1	.	.	.	.	.	.	/	/
CCCCC(=O)N(C)c1c(CC)nc2c(OCC(=O)C(C)(C)C)cccn12	.	.	.	.	/	/	/	/
O=C(COC(=O)c1sc2cc(F)ccc2c1Cl)Nc1ncc(Cl)cc1Cl	.	/	.	.	.	.	/	/
C[C@@H]1NS(=O)(=O)c2c(F)cccc2O[C@@H]1c1ccccc1	/	/	.	/	/	/	/	/
COc1cc([N+](=O)[O-])cc(/C=N/NC(=O)c2cccnc2)c1O	.	.	54	.	.	.	.	.
Cc1noc(C)c1NC(=O)Nc1cccc2c1O[C@H](CN(C)C(=O)Nc1ccc(C(F)(F)F)cc1)[C@@H](C)CN([C@H](C)CO)C2=O	.	.	.	.	/	.	/	/
OCC1OC(n2cnc3c(NC4CCCCC4)ncnc32)C(O)C1O (stereo not given)	.	/	35.8	.	.	.	49.3	.
Cc1[nH]c(=O)c(C#N)cc1-c1ccccc1	.	.	20	.	.	.	20	.
Cn1nc(C(C)(C)C)cc1C(=O)NCc1ccc(N2CCCC2=O)cc1	.	/	97.8	.	?	.	104.0	.
COc1ccc(-n2c(Cc3cccn3C)nnc2SCC(=O)Nc2cccc(OC)c2)cc1	.	/	.	.	.	.	/	/
Cc1nc2ccc(NC(=O)C3(C)CCCN(C(C)C)C3)cc2o1 (stereo not given)	.	.	.	.	/	/	/	/
CCCn1c(N2CCN(C(=O)Nc3ccc(Cl)cc3)CC2)nc2ccccc21	.	.	.	.	.	.	/	/
